Results on 13 compounds are retold here after PubChem BioAssay.

SMILES strings stand for the structures. Activity calls are given as the source filed them.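 The calls were made as follows, unless noted: active = fluorescence slope higher than the sample average by over 3 SD (cut at about -0.22 in these data, passing the limit was not always enough); inactive = the rest.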

The nature of experiment [1]: inhibitors of TNFa-induced NFkB p65 translocation, primary screen, imaging, HUVEC, MLSMR starter and 10KST1 sets (AID 438;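 active = inhibition above 20% together with a positive visual image hit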;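 also: compound added about 3h40 before a 20 min TNFalpha stimulation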;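 as to inhibition: signal is the nuclear over cytoplasmic p65 intensity ratio per well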). Conditions: HUVEC TNFa-induced p65 nuclear translocation; cell count: measured here: nuclei count (cytotoxicity indicator), at 2.08 µM; inhibition: at 2 µM, stronger effect = higher value, 0% TNFa-plus-vehicle, 100% no-TNFa wells.
The nature of experiment [2]: endothelial E-selectin expression blockers – imaging, HUVEC, immunofluorescence, MLSMR starter and 10KST1 sets, primary screen (AID 487;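 active = visually confirmed hit in the image check and inhibition above 20%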;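 as to inhibition: signal is fraction of cell area covered by stained E-selectin grains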;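 as to nuclei count: 100% = median nuclei count of all wells on the same plate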). The following applies: HUVEC TNFalpha-induced E-selectin immunofluorescence imaging, at 2 µM; inhibition: stronger effect = higher value; nuclei count: measured here: cell number, toxicity.
The nature of experiment [3]: Primary imaging screen for DUSP6 inhibitors that restore phospho-Erk in transfected HeLa cells, chemical complementation (AID 609;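 active = compounds giving at least 50% inhibition in the cell-based MKP-3 phosphatase rescue imaging test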;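 as to inhibition: phospho-Erk level distribution per well compared with pooled transfected vehicle control wells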). Conditions: HeLa MKP-3 transfected, phospho-Erk imaging KS statistic, at 10 µM, cells stimulated with TPA for 15 min.
Experiment [4] addresses Dual specificity protein phosphatase 6 (Homo sapiens) (UniProt Q16828). The experiment is described as above. The following applies: HeLa MKP-3 transfected, phospho-Erk imaging KS statistic; at 10 µM; stronger effect = higher value; cells stimulated with TPA for 15 min.
Experiment [5] deals with Voltage-gated potassium channel subunit beta-2 (Rattus norvegicus) (UniProt P62483). As to the kind of experiment: inhibitors of rat Kvbeta2 reductase activity – biochemical, NADPH fluorescence, primary screen (AID 622).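 Also: slope of raw intensity against log time taken from 70 to 1610 s.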 Conditions: recombinant KvBeta, 4-cyanobenzaldehyde reduction, at 10 µM, stronger effect = higher value.
For experiment [6] the target is unchanged. As to the kind of experiment: enhancers of rat Kvbeta2 NADPH turnover – biochemical, NADPH fluorescence, primary screen (AID 623;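 active = NADPH fluorescence slope more negative than the mean of all samples by about 3 SD, 99.7% confidence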;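 also: fluorescence intensity change per second fitted from 20 to 320 s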). Conditions: Recombinant KvBeta, NADPH fluorescence decrease slope, 10 min; at 10 µM; stronger effect = lower value.
Experiment [7] deals with Alpha-2C adrenergic receptor (Homo sapiens) (UniProt P18825). Description: compounds altering alpha2C-coupled GIRK flux – cell-based, HEK293 alpha2C/GIRK1/2, thallium flux, primary screen (AID 624;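 active = fluorescence slope after compound addition differing from the mean of all screened samples at 99.7% confidence, in either direction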;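 also: slope of fluorescence ratio to pre-addition baseline per second over 15 to 24 s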). Conditions: thallium flux BTC fluorescence, at 10 µM, actives lie on both sides.
The nature of experiment [8]: inhibitors of larval lipid processing in zebrafish, primary screen, whole organism, PED6 fluorescence, gall bladder and intestine (AID 686;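 active = a full or partial loss of lipid-probe fluorescence in the fish gall bladder, intestine or both, judged by eye; inactive = no fluorescence loss, or compound toxic to the fish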;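 also: signal comes from phospholipase A2 cleavage of quenched PED6 carried via bile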). The following applies: Zebrafish larvae PED6 lipid processing, fluorescence scoring; screened at 20 µM (by protocol). In a few lines: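 Doses: 20 µM single dose. Test system: live zebrafish larvae aged 5-7 days, whole organism. Quantity: five larvae per well. Measured by: By-eye fluorescence microscopy. Reagent: ingested quenched lipid PED6 at 100 nM. Read-out: visual per-well fluorescence inhibition score. Times: overnight exposure of larvae to compound plus PED6.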

The nature of experiment [9]: loss of swimming-algae plug formation – whole organism, Chlamydomonas reinhardtii, WT vs cilia-less mutant, absorbance, 96-well, primary screen (AID 463189;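 active = inhibition at or above 50% relative to wild type and mutant plate controls; inactive = inhibition below 50%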;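 also: 0% = wild type cc124 cells in DMSO and 100% = ciliumless bld1 mutant cells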). Conditions: Chlamydomonas reinhardtii gravitaxis, OD600 absorbance, 2 days; at 10 µM; stronger effect = higher value.
The mark [10] stands for this setting: measured here: cell density z-score.
The mark [11] stands for this setting: measured here: nuclear c-Myc green intensity z-score.
Where [12] appears, read: measured here: nuclear pErk red intensity z-score, stronger effect = higher value.

Dual specificity protein phosphatase 6 (Homo sapiens), sequence (Q16828 whole entry, looked up): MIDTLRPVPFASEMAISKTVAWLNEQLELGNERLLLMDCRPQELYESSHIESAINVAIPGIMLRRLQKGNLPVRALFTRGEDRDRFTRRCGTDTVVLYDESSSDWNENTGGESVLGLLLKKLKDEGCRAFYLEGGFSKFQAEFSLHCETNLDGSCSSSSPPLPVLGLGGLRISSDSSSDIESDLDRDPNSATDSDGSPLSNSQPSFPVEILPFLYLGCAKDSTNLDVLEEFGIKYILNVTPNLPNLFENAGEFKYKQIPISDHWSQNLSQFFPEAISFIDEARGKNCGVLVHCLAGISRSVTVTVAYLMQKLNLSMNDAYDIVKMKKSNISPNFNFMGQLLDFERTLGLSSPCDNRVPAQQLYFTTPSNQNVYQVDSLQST
Voltage-gated potassium channel subunit beta-2 (Rattus norvegicus), sequence (P62483 whole entry, looked up): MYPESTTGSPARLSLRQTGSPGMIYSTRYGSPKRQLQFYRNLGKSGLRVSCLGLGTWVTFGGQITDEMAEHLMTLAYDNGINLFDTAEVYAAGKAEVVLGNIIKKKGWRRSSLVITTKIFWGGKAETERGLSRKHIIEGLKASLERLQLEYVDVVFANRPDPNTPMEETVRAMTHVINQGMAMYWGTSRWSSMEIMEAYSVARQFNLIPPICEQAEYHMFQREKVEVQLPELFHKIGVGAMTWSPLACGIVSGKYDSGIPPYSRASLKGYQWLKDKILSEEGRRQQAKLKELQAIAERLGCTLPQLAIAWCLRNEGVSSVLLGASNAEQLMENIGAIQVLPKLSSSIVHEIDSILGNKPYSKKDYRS
Alpha-2C adrenergic receptor (Homo sapiens), sequence (P18825 whole entry, looked up): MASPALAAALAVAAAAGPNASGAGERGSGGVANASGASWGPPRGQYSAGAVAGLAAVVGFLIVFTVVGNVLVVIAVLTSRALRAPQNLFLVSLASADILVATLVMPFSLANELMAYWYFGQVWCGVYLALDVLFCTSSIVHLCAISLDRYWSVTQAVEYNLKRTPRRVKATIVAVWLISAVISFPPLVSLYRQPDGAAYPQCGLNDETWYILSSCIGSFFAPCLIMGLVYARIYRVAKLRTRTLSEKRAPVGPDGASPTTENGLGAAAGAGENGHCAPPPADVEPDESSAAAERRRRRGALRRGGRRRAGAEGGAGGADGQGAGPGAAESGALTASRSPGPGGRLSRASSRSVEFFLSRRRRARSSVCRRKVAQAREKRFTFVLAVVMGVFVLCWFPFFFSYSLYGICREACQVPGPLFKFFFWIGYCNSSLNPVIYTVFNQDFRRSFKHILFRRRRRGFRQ

The inhibition is the relative decrease from the control value, in per cent. As for `CCSc1nnc(N(CCC(=O)O)CCC(=O)O)s1`, the cell count in experiment [1] was 371. For the same compound, the inhibition in experiment [1] is -10.5% (inactive); in [2], -116% (inactive); in experiment [4] it was 7.48% (inactive); in experiment [9], -5.02% (inactive). This compound also had a nuclei count in [2] of 155%. Further, the z-score is 0.0345 in [3] (setting [10]), 0.0362 in experiment [3] (setting [11]) and -1.04 in experiment [3] (setting [12]). The fluorescence slope in [5] is -0.422 (inactive). Moreover, the NADPH fluorescence slope in experiment [6] was -2.2e-05 (inactive). Moreover, in experiment [7], the slope was 0.00562 (inactive). The call in experiment [8] was inactive.

Consider `COCc1cc(C)nc(SCC(=O)Nc2ccc(C)c(C)c2)c1C#N`, for which the cell count in [1] is 618. Also, the inhibition in [1] was -2.6% (inactive); in [2] it was -92.9% (inactive); in experiment [4], 5.65% (inactive); in [9], -8.23% (inactive). In experiment [2], the nuclei count came to 161%. Moreover, the values for the z-score in [3] (setting [10]), in [3] (setting [11]) and in experiment [3] (setting [12]) were -2.03, 0.714 and 1.02, respectively. Further, the fluorescence slope in experiment [5] was -0.269 (inactive). In addition, the NADPH fluorescence slope in experiment [6] is -9.9e-06 (inactive). Also, the slope in [7] is 0.00532 (inactive). The call in experiment [8] was inactive.

`O=C1OC(Nc2ccc(Br)cn2)c2ccccc21` (centres undefined): the cell count in experiment [1] is 388. Besides, the inhibition was 2.6% (inactive) in [1], 47.2% (inactive) in [2], -8.27% (inactive) in [4] and -9.02% (inactive) in experiment [9]. In addition, in experiment [2], the nuclei count came to 94.3%. Further, the figures for the z-score in experiment [3] (setting [10]), in experiment [3] (setting [11]) and in experiment [3] (setting [12]) were -0.833, -0.569 and 0.497, respectively. For the same compound, in experiment [5], the fluorescence slope is -0.44 (inactive). Also, in experiment [6], the NADPH fluorescence slope was -1.7e-06 (inactive). Moreover, the slope in [7] was 0.00494 (inactive). Besides, the outcome in experiment [8] was inactive.

For `COC(=O)/C(=C1/Oc2cc(C)oc(=O)c2S1)C(F)(F)F`, the cell count in experiment [1] stood at 330. Further, the inhibition in [1] is -2.4% (inactive); in [2], -59.5% (inactive); in experiment [4], 28% (inactive); in [9] it was 5.01% (inactive). The same compound had a nuclei count in experiment [2] of 177%. The z-score in experiment [3] (setting [10]) turned out to be 1.64; in [3] (setting [11]), 0.462; in [3] (setting [12]), 0.469. The fluorescence slope in experiment [5] is -0.427 (inactive). The NADPH fluorescence slope in experiment [6] was -0.000106 (inactive). The slope in [7] was 0.0045 (inactive). Moreover, the outcome in experiment [8] was inactive.

On to `COc1cc(OC)cc(C(=O)N2CCC(N3CCCCCC3)CC2)c1`, for which the cell count in experiment [1] was determined as 372. Also, the inhibition is -26.6% (inactive) in experiment [1], -111% (inactive) in [2], 32.7% (inactive) in experiment [4] and 29.1% (inactive) in experiment [9]. Besides, the nuclei count in [2] came out at 132%. The z-score was 2.06 in experiment [3] (setting [10]), -1.95 in experiment [3] (setting [11]) and -0.585 in [3] (setting [12]). Moreover, the fluorescence slope in [5] is -0.337 (inactive). Besides, in experiment [6], the NADPH fluorescence slope is -2.1e-05 (inactive). Moreover, the slope in [7] was 0.00559 (inactive). The outcome in experiment [8] was “inactive; toxic”.

Consider `CC(=O)c1cc(C#N)c(SCc2ccncc2)nc1C`, for which, in experiment [1], the cell count was found to be 591. Also, the inhibition is -18.5% (inactive) in [1], 40% (inactive) in experiment [2], -2.29% (inactive) in experiment [4] and -20.5% (inactive) in experiment [9]. Besides, in experiment [2], the nuclei count was determined as 122%. The z-score in experiment [3] (setting [10]) was 1.87; in experiment [3] (setting [11]) it was -0.619; in [3] (setting [12]), 1.67. Besides, the fluorescence slope in experiment [5] was -0.548 (inactive). Besides, the NADPH fluorescence slope in experiment [6] is -8.8e-06 (inactive). The slope in [7] is 0.00573 (inactive). The call in experiment [8] was inactive.

On to `N#CCCSCc1ccc(OCC(=O)O)cc1`, for which the cell count in [1] amounted to 547. In addition, the inhibition in experiment [1] was -22.2% (inactive); in experiment [2] it was -141% (inactive); in experiment [4], 5.95% (inactive); in experiment [9], 2.45% (inactive). The compound further displayed a nuclei count in [2] of 138%. For the same compound, the z-score in [3] (setting [10]) was 0.922; in experiment [3] (setting [11]) it was -1.08; in experiment [3] (setting [12]), 0.0284. Moreover, in experiment [5], the fluorescence slope was -0.488 (inactive). Besides, the NADPH fluorescence slope in experiment [6] is -9.2e-05 (inactive). Also, the slope in experiment [7] was 0.00635 (inactive). For the same compound, the outcome in [8] was inactive.

For `CC(=O)c1ccc(O)c(CO)c1`, the cell count in experiment [1] is 639. For the same compound, the inhibition was -20.9% (inactive) in experiment [1], -32.3% (inactive) in experiment [2], 4.37% (inactive) in experiment [4] and -12.4% (inactive) in experiment [9]. Also, in experiment [2], the nuclei count is 101%. For the same compound, the z-score is -0.0166 in experiment [3] (setting [10]), 0.525 in [3] (setting [11]) and -0.493 in experiment [3] (setting [12]). In addition, the fluorescence slope in experiment [5] was -0.463 (inactive). For the same compound, the NADPH fluorescence slope in experiment [6] was -1.1e-05 (inactive). Moreover, the slope in experiment [7] was 0.00706 (inactive). For the same compound, the compound was classed as inactive in [8].

With `O=C1[C@@H]2[C@H](C(=O)N1n1cnnc1)[C@H]1C=C[C@@H]2C1`, the cell count in experiment [1] amounted to 618. The inhibition in [1] was -4.3% (inactive); in [2] it was -49.4% (inactive); in experiment [4], 4.25% (inactive); in [9] it was 13.5% (inactive). The nuclei count in experiment [2] came out at 143%. Besides, the z-score was -1.23 in experiment [3] (setting [10]), -0.0869 in experiment [3] (setting [11]) and -0.601 in experiment [3] (setting [12]). Also, the fluorescence slope in experiment [5] was -0.529 (inactive). Also, the NADPH fluorescence slope in experiment [6] is -6.9e-05 (inactive). The slope in experiment [7] was 0.00514 (inactive). The outcome in experiment [8] was inactive.

In the case of `CC1(C)Cc2c(C#N)c(OCC(=O)c3ccc(Cl)cc3)nc(-c3ccoc3)c2CO1`, in experiment [1], the cell count amounted to 654. For the same compound, the inhibition is -2.9% (inactive) in experiment [1], 20% (inactive) in experiment [2], 13.2% (inactive) in experiment [4] and 40.4% (inactive) in [9]. This compound also registered a nuclei count in experiment [2] of 170%. The z-score was -0.432 in experiment [3] (setting [10]), -0.355 in experiment [3] (setting [11]) and 0.479 in [3] (setting [12]). In addition, in experiment [5], the fluorescence slope is -0.487 (inactive). In addition, the NADPH fluorescence slope in [6] was -4.2e-05 (inactive). Besides, in [7], the slope was 0.00736 (inactive). Further, the outcome in experiment [8] was inactive.

With `CSc1nnc2n(C3CCCCC3)c(=O)c3c4c(sc3n12)CCCC4`, the cell count in experiment [1] came out at 609. The inhibition in experiment [1] is -10.6% (inactive); in [2], -12.8% (inactive); in experiment [4] it was -2.07% (inactive); in [9], -18.3% (inactive). The compound also displayed a nuclei count in experiment [2] of 111%. Moreover, the z-score in experiment [3] (setting [10]) is -0.921; in experiment [3] (setting [11]) it was -0.992; in [3] (setting [12]), -0.882. In experiment [5], the fluorescence slope was -0.502 (inactive). The NADPH fluorescence slope in [6] was -0.000304 (inactive). The slope in experiment [7] is 0.0054 (inactive). Also, the result in experiment [8] was inactive.

With `CCOC(=O)C1=C(CSc2nc3c(cc2C#N)CCC3)OC(N)=C(C#N)C1c1ccccc1` (centres undefined), in experiment [1], the cell count was found to be 514. Further, the inhibition was -16.1% (inactive) in experiment [1], -90.1% (inactive) in [2], -0.674% (inactive) in experiment [4] and 5.98% (inactive) in experiment [9]. This compound displayed a nuclei count in experiment [2] of 118%. The z-score was -0.196 in [3] (setting [10]), 0.0665 in experiment [3] (setting [11]) and -0.283 in [3] (setting [12]). The fluorescence slope in [5] is -0.426 (inactive). Moreover, the NADPH fluorescence slope in experiment [6] was 5.2e-06 (inactive). The slope in [7] is 0.00558 (inactive). In addition, in [8], the call was inactive.

In the case of `O=C(c1cccc(Cl)c1)N1CCN(C(=O)c2ccccc2F)CC1`, in experiment [1], the cell count is 359. Besides, the inhibition is -17.3% (inactive) in experiment [1], -357% (inactive) in experiment [2], 1.75% (inactive) in experiment [4] and -3.06% (inactive) in experiment [9]. The same compound displayed a nuclei count in experiment [2] of 113%. Also, the z-score was -0.228 in [3] (setting [10]), -0.0273 in experiment [3] (setting [11]) and -2.04 in experiment [3] (setting [12]). Besides, the fluorescence slope in [5] was -0.466 (inactive). For the same compound, the NADPH fluorescence slope in [6] is -1.8e-06 (inactive). For the same compound, the slope in experiment [7] is 0.00888 (inactive). For the same compound, the compound was classed as inactive in experiment [8].
